Measured values as given in ChEMBL document CHEMBL1145056, “Structure-activity relationships of novel cyclic alpha-MSH/beta-MSH hybrid analogues that lead to potent and selective ligands for the human MC3R and human MC5R” (J Med Chem, 2003).
Positions of bridges follow the written chain, without caps; N, C: chain ends. Non-standard residues stand in square brackets, D forms with d. Residues, ends and D or L forms follow the SMILES beside them. d2Nal = N[C@H](Cc1ccc2ccccc2c1)C(=O)O

Assays:
Melanocortin receptor 5 [1] = molecular target: T1, Melanocortin receptor 5 (Homo sapiens, UniProt P33032); assay: (§1) Effective concentration of peptide at 50% maximal cAMP generation (10e-10 to 10e-4 M); type: functional
T1 sequence (P33032 whole entry): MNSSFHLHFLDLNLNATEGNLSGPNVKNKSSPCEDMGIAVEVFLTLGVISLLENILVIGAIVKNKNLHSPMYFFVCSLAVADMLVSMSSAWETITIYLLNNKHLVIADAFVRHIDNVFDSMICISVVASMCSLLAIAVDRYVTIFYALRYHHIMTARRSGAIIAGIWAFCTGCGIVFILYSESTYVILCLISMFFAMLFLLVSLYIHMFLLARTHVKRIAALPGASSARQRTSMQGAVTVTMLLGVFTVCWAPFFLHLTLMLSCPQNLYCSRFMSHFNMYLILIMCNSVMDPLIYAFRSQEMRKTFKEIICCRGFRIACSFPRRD
In short: (§2)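 Receptor-transfected human MCR HEK293 cells were seeded at 50 000 cells/well 48 h before the assay. Cells were preincubated in EBSS with 0.5 mM IBMX for 1 min at 37 °C, then exposed to peptide (10^-10 to 10^-4 M) for 3 min at 37 °C. The reaction was stopped with ice-cold Tris/EDTA, and lysates were boiled 15 min. cAMP was measured by competitive binding kit.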

Melanocortin receptor 4 [2] = molecular target: T2, Melanocortin receptor 4 (Homo sapiens, UniProt P32245); assay: Inhibition of human melanocortin 4 receptor
T2 sequence (P32245 whole entry): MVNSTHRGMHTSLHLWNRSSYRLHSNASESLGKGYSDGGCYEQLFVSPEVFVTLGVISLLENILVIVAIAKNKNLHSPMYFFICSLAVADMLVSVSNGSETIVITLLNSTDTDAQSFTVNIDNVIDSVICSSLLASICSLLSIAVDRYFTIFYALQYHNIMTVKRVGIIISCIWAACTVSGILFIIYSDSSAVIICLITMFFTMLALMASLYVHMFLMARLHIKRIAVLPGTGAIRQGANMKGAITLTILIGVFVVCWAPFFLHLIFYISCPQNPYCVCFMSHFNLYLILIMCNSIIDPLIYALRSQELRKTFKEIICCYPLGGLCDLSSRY

Melanocortin receptor 4 [3] = molecular target: T2, Melanocortin receptor 4; assay: (§3) Effective concentration of peptide at 50% maximal cAMP generation; type: functional
Melanocortin receptor 5 [4] = molecular target: T1, Melanocortin receptor 5; assay: Inhibition of human melanocortin 5 receptor
Melanocortin receptor 3 [5] = molecular target: T3, Melanocortin receptor 3 (Homo sapiens, UniProt P41968); assay: as §3; type: functional
T3 sequence (P41968 whole entry): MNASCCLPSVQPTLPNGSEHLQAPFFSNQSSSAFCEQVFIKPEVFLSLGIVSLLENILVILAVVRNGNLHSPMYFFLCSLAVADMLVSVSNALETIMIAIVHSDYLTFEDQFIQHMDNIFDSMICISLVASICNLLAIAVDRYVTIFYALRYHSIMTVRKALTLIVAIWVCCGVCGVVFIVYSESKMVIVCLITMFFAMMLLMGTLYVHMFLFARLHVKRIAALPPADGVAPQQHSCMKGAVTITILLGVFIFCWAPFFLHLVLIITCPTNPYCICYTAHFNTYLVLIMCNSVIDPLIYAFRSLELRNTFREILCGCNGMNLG
In short: (§4)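 Receptor-transfected human MCR HEK293 cells were seeded at 50 000 cells/well 48 h before the assay. The reaction was stopped with ice-cold Tris/EDTA, and lysates were boiled 15 min. cAMP was measured by competitive binding kit.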

Melanocortin receptor 3 [6] = molecular target: T3, Melanocortin receptor 3; assay: Inhibition of human Melanocortin 3 receptor
Melanocortin receptor 5 [7] = molecular target: T1, Melanocortin receptor 5; assay: as §3; type: functional; in short: as §4
Melanocortin receptor 4 [8] = molecular target: T2, Melanocortin receptor 4; assay: as §1; type: functional; in short: as §2
Melanocortin receptor 5 [9] = molecular target: T1, Melanocortin receptor 5; assay: Inhibitory activity against human melanocortin receptor human Melanocortin 5 receptor was determined
In short: (§5)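 Whole-cell competition binding in HEK293 cells stably transfected with human MCRs (CMVneo vector), 50 000 cells/well seeded 48 h before. Binding buffer: MEM, 25 mM HEPES pH 7.4, 0.2% BSA, 1,10-phenanthroline, leupeptin, bacitracin. Cells were incubated with unlabeled peptide (10^-10 to 10^-4 M) and 0.1386 nM [125I-Tyr2]-[Nle4,D-Phe7]α-MSH for 40 min at 37 °C, then washed, lysed (NaOH/Triton X-100) and gamma-counted.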

Melanocortin receptor 4 [10] = molecular target: T2, Melanocortin receptor 4; assay: Inhibitory activity against human melanocortin receptor human Melanocortin 4 receptor was determined; in short: as §5
Melanocortin receptor 3 [11] = molecular target: T3, Melanocortin receptor 3; assay: Inhibitory activity against human Melanocortin 3 receptor was determined; in short: as §5

| SMILES | EC50 (Melanocortin receptor 5 [1]) [µM] | IC50 (Melanocortin receptor 4 [2]) [µM] | EC50 (Melanocortin receptor 4 [3]) [µM] | IC50 (Melanocortin receptor 5 [4]) [µM] | EC50 (Melanocortin receptor 3 [5]) [µM] | IC50 (Melanocortin receptor 3 [6]) [µM] | EC50 (Melanocortin receptor 5 [7]) [µM] | EC50 (Melanocortin receptor 4 [8]) [µM] | Ki (Melanocortin receptor 5 [9]) [µM] | Ki (Melanocortin receptor 4 [10]) [µM] | Ki (Melanocortin receptor 3 [11]) [µM] |
| --- | --- | --- | --- | --- | --- | --- | --- | --- | --- | --- | --- |
| CC(=O)N[C@H]1CSSC[C@@H](C(=O)N2CCC[C@H]2C(=O)N2CCC[C@H]2C(=O)N[C@@H](CCCCN)C(=O)N[C@@H](CC(=O)O)C(N)=O)NC(=O)[C@H](Cc2c[nH]c3ccccc23)NC(=O)[C@H](CCCNC(=N)N)NC(=O)[C@@H](Cc2ccccc2)NC(=O)[C@@H]2CCCN2C(=O)[C@H](CCC(=O)O)NC1=O | 0.38 | 3.3 | > 10 | 0.2 | 0.401 | > 1 |  |  |  |  |  |
| CC(=O)N[C@H]1CSSC[C@@H](C(=O)N2CCC[C@H]2C(=O)N2CCC[C@H]2C(=O)N[C@@H](CCCCN)C(=O)N[C@@H](CC(=O)O)C(N)=O)NC(=O)[C@H](Cc2c[nH]c3ccccc23)NC(=O)[C@H](CCCN=C(N)N)NC(=O)[C@@H](Cc2ccc3ccccc3c2)NC(=O)[C@H](Cc2c[nH]cn2)NC(=O)[C@H](CCC(=O)O)NC1=O |  | 0.0034 | 0.0061 | 0.18 | > 10 | 0.13 | 0.19 |  |  |  |  |
| CC(=O)N[C@@H]1C(=O)N[C@@H](CCC(=O)O)C(=O)N[C@@H](Cc2c[nH]cn2)C(=O)N[C@H](Cc2ccc3ccccc3c2)C(=O)N[C@@H](CCCN=C(N)N)C(=O)N[C@@H](Cc2c[nH]c3ccccc23)C(=O)N[C@H](C(=O)N2CCC[C@H]2C(=O)N2CCC[C@H]2C(=O)N[C@@H](CCCCN)C(=O)N[C@@H](CC(=O)O)C(N)=O)CSSC1(C)C |  | 0.75 | > 10 | 0.094 | > 10 | 0.003 | > 10 |  |  |  |  |
| CC(=O)N[C@H]1CSSC[C@@H](C(=O)N2CCC[C@H]2C(=O)N2CCC[C@H]2C(=O)N[C@@H](CCCCN)C(=O)N[C@@H](CC(=O)O)C(N)=O)NC(=O)CNC(=O)[C@H](Cc2c[nH]c3ccccc23)NC(=O)[C@H](CCCNC(=N)N)NC(=O)[C@@H](Cc2ccc3ccccc3c2)NC(=O)[C@H](Cc2c[nH]cn2)NC(=O)[C@H](CCC(=O)O)NC1=O (Ac-CEH[d2Nal]RWGCPPKD-NH2; disulfide 1-8) |  |  |  |  |  |  |  |  | 0.694 | 0.0031 | 0.054 |
| CC(=O)N[C@@H]1CSSC[C@@H](C(=O)N2CCC[C@H]2C(=O)N2CCC[C@H]2C(=O)N[C@@H](CCCCN)C(=O)N[C@@H](CC(=O)O)C(N)=O)NC(=O)[C@H](Cc2c[nH]c3ccccc23)NC(=O)[C@H](CCCNC(=N)N)NC(=O)[C@@H](Cc2ccccc2)NC(=O)[C@H](Cc2c[nH]cn2)NC(=O)[C@H](CCC(=O)O)NC1=O |  | 37 | > 10 | 0.073 | > 10 | 0.62 | > 10 |  |  |  |  |

The remaining lines, values ahead:

| EC50 (Melanocortin receptor 5 [1]) [µM] | IC50 (Melanocortin receptor 4 [2]) [µM] | EC50 (Melanocortin receptor 4 [3]) [µM] | IC50 (Melanocortin receptor 5 [4]) [µM] | EC50 (Melanocortin receptor 3 [5]) [µM] | IC50 (Melanocortin receptor 3 [6]) [µM] | EC50 (Melanocortin receptor 5 [7]) [µM] | EC50 (Melanocortin receptor 4 [8]) [µM] | Ki (Melanocortin receptor 5 [9]) [µM] | Ki (Melanocortin receptor 4 [10]) [µM] | Ki (Melanocortin receptor 3 [11]) [µM] | SMILES |
| --- | --- | --- | --- | --- | --- | --- | --- | --- | --- | --- | --- |
| 0.88 | 3.7 | > 10 | 26 | > 10 | 0.2 |  |  |  |  |  | CC(=O)N[C@@H]1CSSC[C@@H](C(=O)N2CCC[C@H]2C(=O)N2CCC[C@H]2C(=O)N[C@@H](CCCCN)C(=O)N[C@@H](CC(=O)O)C(N)=O)NC(=O)[C@H](Cc2c[nH]c3ccccc23)NC(=O)[C@H](CCCN=C(N)N)NC(=O)[C@@H](Cc2ccc3ccccc3c2)NC(=O)[C@H](Cc2c[nH]cn2)NC(=O)[C@H](CCC(=O)O)NC1=O |
|  | 40 | > 10 | 15 | > 10 | 2.9 | > 10 |  |  |  |  | CC(=O)N[C@H]1CSSC[C@H](C(=O)N2CCC[C@H]2C(=O)N2CCC[C@H]2C(=O)N[C@@H](CCCCN)C(=O)N[C@@H](CC(=O)O)C(N)=O)NC(=O)[C@H](Cc2c[nH]c3ccccc23)NC(=O)[C@H](CCCN=C(N)N)NC(=O)[C@@H](Cc2ccc3ccccc3c2)NC(=O)[C@H](Cc2c[nH]cn2)NC(=O)[C@H](CCC(=O)O)NC1=O |
|  | > 10 | > 10 | 0.01 | > 10 | 5.6 | > 10 |  |  |  |  | CC(=O)N[C@H]1CSSC[C@H](C(=O)N2CCC[C@H]2C(=O)N2CCC[C@H]2C(=O)N[C@@H](CCCCN)C(=O)N[C@@H](CC(=O)O)C(N)=O)NC(=O)[C@H](Cc2c[nH]c3ccccc23)NC(=O)[C@H](CCCNC(=N)N)NC(=O)[C@@H](Cc2ccccc2)NC(=O)[C@H](Cc2c[nH]cn2)NC(=O)[C@H](CCC(=O)O)NC1=O |
|  | 1.1 | 0.0063 | 27 | 0.0028 | 0.43 | > 10 |  |  |  |  | CC(=O)N[C@@H]1C(=O)N[C@@H](CCC(=O)O)C(=O)N[C@@H](Cc2c[nH]cn2)C(=O)N[C@H](Cc2ccccc2)C(=O)N[C@@H](CCCN=C(N)N)C(=O)N[C@@H](Cc2c[nH]c3ccccc23)C(=O)N[C@H](C(=O)N2CCC[C@H]2C(=O)N2CCC[C@H]2C(=O)N[C@@H](CCCCN)C(=O)N[C@@H](CC(=O)O)C(N)=O)CSSC1(C)C |
|  | 17 |  | 97 | > 10 | 0.031 | > 10 | > 10 |  |  |  | CC(=O)N[C@H]1CSSC[C@@H](C(=O)N2CCC[C@H]2C(=O)N2CCC[C@H]2C(=O)N[C@@H](CCCCN)C(=O)N[C@@H](CC(=O)O)C(N)=O)NC(=O)[C@H](Cc2c[nH]c3ccccc23)NC(=O)[C@H](CCCNC(=N)N)NC(=O)[C@@H](Cc2ccc3ccccc3c2)NC(=O)[C@@H]2CCCN2C(=O)[C@H](CCC(=O)O)NC1=O |
|  | > 10 | > 10 | > 10 | > 10 | > 1 | > 10 |  |  |  |  | CC(=O)N[C@H]1CC(=O)NCCCC[C@@H](C(=O)N2CCC[C@H]2C(=O)N2CCC[C@H]2C(=O)N[C@@H](CCCCN)C(=O)N[C@@H](CC(=O)O)C(N)=O)NC(=O)[C@H](Cc2c[nH]c3ccccc23)NC(=O)[C@H](CCCNC(=N)N)NC(=O)[C@@H](Cc2ccccc2)NC(=O)[C@H](Cc2c[nH]cn2)NC(=O)[C@H](CCC(=O)O)NC1=O |
